From ChEMBL document CHEMBL3352135, “Antiproliferative prenylated xanthones and benzophenones from the roots of Cudrania tricuspidata in HSC-T6 cells” (J Nat Prod, 2014)

How the values were obtained:
[1] = Antiproliferative activity against rat HSC-T6 cells assessed as reduction in cell viability; assay type: functional, cell-based
In short: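 Immortalized rat hepatic stellate line HSC-T6. Viability was measured by a procedure from earlier work, and IC50 values were derived from it. Epigallocatechin-3-gallate was the positive control.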

[2] = Induction of apoptosis in rat HSC-T6 cells assessed as viable cells at 1 uM after 48 hrs using annexin-V/PI double staining by flow cytometry (reference value: 99.2 %); assay type: functional; settings: HSC-T6, 48 h, read-out: Activity
[3] = Induction of apoptosis in rat HSC-T6 cells assessed as early apoptotic cells at 1 uM after 48 hrs using annexin-V/PI double staining by flow cytometry (reference value: 0.150 %); assay type: functional
[4] = Induction of apoptosis in rat HSC-T6 cells assessed as late apoptotic cells at 1 uM after 48 hrs using annexin-V/PI double staining by flow cytometry (reference value: 0.130 %); assay type: functional
[5] = Induction of apoptosis in rat HSC-T6 cells assessed as necrotic cells at 1 uM after 48 hrs using annexin-V/PI double staining by flow cytometry (reference value: 0.550 %); assay type: functional
[6] = Induction of apoptosis in rat HSC-T6 cells assessed as viable cells at 3 uM after 48 hrs using annexin-V/PI double staining by flow cytometry (reference value: 99.2 %); assay type: functional; settings: HSC-T6, 48 h, read-out: Activity
[7] = Induction of apoptosis in rat HSC-T6 cells assessed as early apoptotic cells at 3 uM after 48 hrs using annexin-V/PI double staining by flow cytometry (reference value: 0.150 %); assay type: functional
[8] = Induction of apoptosis in rat HSC-T6 cells assessed as late apoptotic cells at 3 uM after 48 hrs using annexin-V/PI double staining by flow cytometry (reference value: 0.130 %); assay type: functional
[9] = Induction of apoptosis in rat HSC-T6 cells assessed as necrotic cells at 3 uM after 48 hrs using annexin-V/PI double staining by flow cytometry (reference value: 0.550 %); assay type: functional

C=CC(C)(C)c1c(O)c(CC=C(C)C)c2oc3cc(O)c(O)cc3c(=O)c2c1O [MACLURAXANTHONE B]
IC50 [1]: 13.3 µM

CC1(C)C=Cc2cc(C(=O)c3cccc(O)c3)c(O)c(O)c2O1
IC50 [1]: 7.1 µM

C[C@@H]1Oc2cc3oc4c5c(c(O)cc4c(=O)c3c(O)c2C1(C)C)OC(C)(C)C=C5
IC50 [1]: 15.9 µM

CC1(C)C=Cc2c(cc(O)c3c(=O)c4c5c(ccc4oc23)OC(C)(C)C=C5)O1
IC50 [1]: > 30 µM

CC(C)=CCc1c(O)c(O)cc2c(=O)c3c(O)c4c(cc3oc12)OC(C)C4(C)C (centres undefined) [CUDRAXANTHONE M]
IC50 [1]: 10.4 µM

C=CC(C)(C)c1c(OC)cc(O)c2c(=O)c3ccc(O)c(O)c3oc12 [ISOCUDRANIAXANTHONE B]
IC50 [1]: 17.3 µM

COc1c(CC=C(C)C)c(O)c2c(=O)c3cc(O)c(O)cc3oc2c1CC=C(C)C [CUDRATRICUSXANTHONE K]
IC50 [1]: > 30 µM

COc1c2c(c3c(=O)c4cc(O)c(O)cc4oc3c1CC=C(C)C)O[C@@H](C)C2(C)C
IC50 [1]: 15.2 µM

O=c1c2ccc(O)cc2oc2ccc(O)cc12
IC50 [1]: > 30 µM

CC1Oc2cc(O)c3c(=O)c4ccc(O)c(O)c4oc3c2C1(C)C (centres undefined)
IC50 [1]: 13.1 µM

COc1c2c(c3c(=O)c4ccc(O)c(O)c4oc3c1CC=C(C)C)O[C@H](C)C2(C)C
IC50 [1]: 14.8 µM

O=C(O[C@@H]1Cc2c(O)cc(O)cc2O[C@@H]1c1cc(O)c(O)c(O)c1)c1cc(O)c(O)c(O)c1 [EPIGALOCATECHIN GALLATE]
IC50 [1]: 29.8 µM

COc1cc2oc3cc(O)cc(O)c3c(=O)c2cc1OC
IC50 [1]: > 30 µM

C=CC(C)(C)c1c(OC)c(CC=C(C)C)c2oc3cc(O)c(O)cc3c(=O)c2c1O
IC50 [1]: 9.7 µM | viability at 1 µM [2]: 80.8% | Activity [3]: 11.5% | Activity [4]: 2.54% | Activity [5]: 5.19% | viability at 3 µM [6]: 78.8% | Activity [7]: 8.76% | Activity [8]: 5.81% | Activity [9]: 6.67%

CC(C)=CCc1c(O)cc(O)c2c(=O)c3c(CC=C(C)C)c(O)ccc3oc12 [GERONTOXANTHONE H]
IC50 [1]: > 30 µM

CC(C)=CCc1c(O)cc(O)c2c(=O)c3cccc(O)c3oc12
IC50 [1]: > 30 µM
